Measured values taken from ChEMBL document CHEMBL2046298, “Lead optimization of purine based orally bioavailable Mps1 (TTK) inhibitors” (Bioorg Med Chem Lett, 2012).

Key:
[1] = Oral bioavailability in CD-1 mouse at 10 mg/kg; format: ADME, organism-based; settings: in vivo
Summary of the method: (§1)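 CD-1 mice given 10 mg/kg orally in a DMA/PEG 400 solution formulation; matched IV arm at 2.5 mg/kg in DMA/PEG 400 for %F.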

[2] = Plasma concentration in CD-1 mouse at 10 mg/kg, po measured at 4 hrs; format: ADME, organism-based; parameters: dose 10 mg/kg, route oral
Summary of the method: (§2)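 Abbreviated PK screen: CD-1 mice dosed orally at 10 mg/kg in DMA/PEG 400 solution; plasma levels determined at 4 and 8 h post-dose.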

[3] = Plasma concentration in CD-1 mouse at 10 mg/kg, po measured at 8 hrs; format: ADME, organism-based; parameters: dose 10 mg/kg, route oral; summary of the method: as §2
[4] = AUC in CD-1 mouse at 10 mg/kg, po; format: ADME, organism-based; parameters: dose 10 mg/kg, route oral; settings: plasma; summary of the method: as §1
[5] = Cmax in CD-1 mouse at 10 mg/kg, po; format: ADME, organism-based; parameters: dose 10 mg/kg, route oral; settings: in vivo; summary of the method: as §1
[6] = Apparent permeability of the compound by PAMPA; format: ADME

| SMILES | bioavailability [1] [%] | concentration at 4 h [2] [µg/mL] | concentration at 8 h [3] [µg/mL] | AUC [4] [µg·h/mL] | Cmax [5] [µM] | Papp [6] |
| --- | --- | --- | --- | --- | --- | --- |
| Cc1cc(N2CCOCC2)ccc1Nc1nc(NC2CCCCC2)c2nc[nH]c2n1 | 20 |  |  |  |  |  |
| COc1cc(N2CCN(S(=O)(=O)CCCN3CCOCC3)CC2)ccc1Nc1nc(NC2CCCCC2)c2nc[nH]c2n1 | 17.9 | 0.156 | 0.0175 | 1.73 | 1 |  |
| COc1cc(N2CCN(C(=O)N3CCN(C)CC3)CC2)ccc1Nc1nc(NC2CCCCC2)c2[nH]cnc2n1 |  |  |  |  |  | impermeable |
| COc1cc(N2CCN(Cc3ccccn3)CC2)ccc1Nc1nc(NC2CCCCC2)c2nc[nH]c2n1 |  | 0.0663 | 0.0029 |  |  |  |
| COc1cc(N2CCN(C(=O)N3CCC(O)C3)CC2)ccc1Nc1nc(NC2CCCCC2)c2nc[nH]c2n1 (stereo not drawn) |  |  |  |  |  | impermeable |
| COc1cc(N2CCC(N3CCOCC3)CC2)ccc1Nc1nc(NC2CCCCC2)c2nc[nH]c2n1 | 31 | 0.105 | 0.0442 | 1.71 | 2.6 |  |
| COc1cc(N2CCC(C(=O)N3CCOCC3)CC2)ccc1Nc1nc(NC2CCCCC2)c2nc[nH]c2n1 |  | 0.0167 | 0.00168 |  |  |  |
| COc1cc(N2CCC(CN3CCOCC3)CC2)ccc1Nc1nc(NC2CCCCC2)c2nc[nH]c2n1 | > 83 | 0.435 | 0.187 | 10.7 | 2.6 |  |
| COc1cc(N2CCC(CC(=O)N3CCOCC3)CC2)ccc1Nc1nc(NC2CCCCC2)c2nc[nH]c2n1 | 23.1 | 0.097 | 0.0209 | 1.65 | 1.4 |  |
| COc1cc(N2CCC(CC(=O)N3CCN(C)CC3)CC2)ccc1Nc1nc(NC2CCCCC2)c2[nH]cnc2n1 | 6.9 | 0.18 | 0.0399 | 0.547 | 0.3 |  |
| COc1cc(N2CCC(CC(=O)N3CCC(N(C)C)C3)CC2)ccc1Nc1nc(NC2CCCCC2)c2nc[nH]c2n1 (stereo not drawn) |  |  |  |  |  | impermeable |
| COc1cc(N2CCC(CC(=O)N3CCCC3)CC2)ccc1Nc1nc(NC2CCCCC2)c2nc[nH]c2n1 | 36 | 0.138 | 0.0692 | 1.77 | 1.8 |  |
